Laboratory results: article PMC8500343 (Pharmacology Research & Perspectives, 2021)
“And” between values parts separate entries of the source, which are not always exact repeats. Equal entries are not always repeated. Where two headings read alike, the source gives them in different places.

Assays:
[1] = no reference given; cited from earlier work
[2] = Stability in plasma samples; assay type: in vitro ADME, human
[3] = Food effect part; assay type: in vivo, human (healthy adult subjects); conditions: for Geometric means ratio, AUC0–last / Geometric means ratio, AUC0–∞ / Geometric means ratio, C max: Treatment C/D; for mean C max higher under fed (test) compared with fasted (reference) conditions / t 1/2 / AUC(0-t) / AUC(0-inf): Group 2, FDC; for mean C max higher under fed (test) compared with fasted (reference) conditions: arithmetic means; for CVw (intrasubject coefficient of variation), AUC0–last / CVw (intrasubject coefficient of variation), AUC0–∞ / CVw (intrasubject coefficient of variation), C max: Group 2, Treatment C/D; for AUC(0-t): AUC0–last; for AUC(0-inf): AUC0–∞
In short: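 Healthy adults in a randomized two-way crossover, sequence C-D or D-C. Single oral fixed-dose tablet (10/40 mg) was given fed or fasted; both arms fasted overnight for at least 10 h. Fed dosing followed a high-fat, high-calorie breakfast per FDA guidance, eaten within 30 min. Plasma was sampled predose to 216 h and assayed by LC-MS/MS. Noncompartmental PK gave GMR 90% CIs against 80.00–125.00 limits.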

[4] = Bioequivalence part; assay type: in vivo, human (healthy adult subjects); conditions: for Geometric means ratio, AUC0–last / Geometric means ratio, AUC0–∞ / Geometric means ratio, C max: Group 1, FDC vs. free combination, Treatment A/B, fasted; for t 1/2 / AUC(0-t) / AUC(0-inf): mean (SD); for CVw (intrasubject coefficient of variation), AUC0–last / CVw (intrasubject coefficient of variation), AUC0–∞ / CVw (intrasubject coefficient of variation), C max: Group 1, Treatment A/B; for AUC(0-t): AUC0–last; for AUC(0-inf): AUC0–∞
In short: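 Single-centre, open-label, randomized two-period crossover in healthy adult men and women. Single oral doses were given after an overnight fast of at least 10 h: fixed-dose tablet (10/40 mg) versus 10 mg macitentan plus 40 mg Canadian-sourced tadalafil tablets. Plasma was sampled predose to 216 h and assayed by LC-MS/MS. Noncompartmental PK gave GMR 90% CIs against 80.00–125.00 limits and intrasubject CV.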

[5] = cited from earlier work
[6] = both, human, plasma, oral, fasted (Treatment D), mean (SD)
[7] = both, human, plasma, oral, fed (Treatment C), mean (SD)
[8] = Group 1, FDC, fasted (Treatment A)
[9] = both, human, plasma, oral, Group 1, FDC, fasted (Treatment A)
[10] = both, human, plasma, oral, Group 1, free combination, fasted (Treatment B)
[11] = in the presence of macitentan and metabolite
[12] = fasted (Treatment D), mean (SD)
[13] = Group 1, free combination, fasted (Treatment B)

Compound: CCCNS(=O)(=O)Nc1ncnc(OCCOc2ncc(Br)cn2)c1-c1ccc(Br)cc1 [Macitentan]
- biopharmaceutical classification system (BCS) class [1]: 2
- stability in plasma samples at room temperature ([2]; in the presence of tadalafil): at least 26 h
- stability in plasma samples, freeze/thaw cycles ([2]; in the presence of tadalafil): 5 freeze/thaw cycles
- 90% CI for the GMR of C max versus equivalence limits (80.00% to 125.00%) ([3]; Group 2, FDC fed vs. fasted): outside the equivalence limits
- C max geometric means ratio, test higher compared to reference ([3]; Group 2, FDC fed vs. fasted): 16.10%
- Geometric means ratio, AUC0–last ([3]; Group 2, FDC fed vs. fasted): 102.32%
- Geometric means ratio, AUC0–∞ ([3]; Group 2, FDC fed vs. fasted): 102.13%
- Geometric means ratio, C max ([3]; Group 2, FDC fed vs. fasted): 116.10%
- mean C max higher under fed (test) compared with fasted (reference) conditions [3]: approximately 15.9%
- t 1/2 ([3]; fed (Treatment C), mean (SD)): 14.1 (2.50) h
- CVw (intrasubject coefficient of variation), AUC0–last [3]: 6.6%
- CVw (intrasubject coefficient of variation), AUC0–∞ [3]: 6.4%
- CVw (intrasubject coefficient of variation), C max [3]: 12.4%
- Tmax ([3]; both, human, plasma, oral): 10 h
- half-life ([3]; both, human, plasma, oral): 15.5 h
- AUC(0-t) [3, 6]: 6220 ng·h/mL
- AUC(0-t) [3, 7]: 6430 ng·h/mL
- AUC(0-inf) [3, 6]: 6340 ng·h/mL
- AUC(0-inf) [3, 7]: 6540 ng·h/mL
- Geometric means ratio, AUC0–last [4]: 100.96%
- Geometric means ratio, AUC0–∞ [4]: 100.66%
- Geometric means ratio, C max [4]: 101.49%
- t 1/2 [4, 8]: 13.9 (2.87) h
- CVw (intrasubject coefficient of variation), AUC0–last [4]: 9.6%
- CVw (intrasubject coefficient of variation), AUC0–∞ [4]: 9.5%
- CVw (intrasubject coefficient of variation), C max [4]: 11.2%
- Tmax ([4]; Group 1, free combination, fasted (Treatment B), median (range)): 10.0 (3.55–12.0) h
- Tmax ([4]; both, human, plasma, oral): 10 h
- half-life ([4]; both, human, plasma, oral): 14.6 h
- AUC(0-t) [4, 9]: 5850 ng·h/mL
- AUC(0-t) [4, 10]: 5800 ng·h/mL
- AUC(0-inf) [4, 9]: 5930 ng·h/mL
- AUC(0-inf) [4, 10]: 5900 ng·h/mL

Compound: CN1CC(=O)N2[C@H](c3ccc4c(c3)OCO4)c3[nH]c4ccccc4c3C[C@@H]2C1=O [Tadalafil]
- biopharmaceutical classification system (BCS) class [1]: 2
- stability in plasma samples at room temperature [2, 11]: at least 24 h
- stability in plasma samples at −20 and −70℃ [2, 11]: 127 days
- stability in plasma samples, freeze/thaw cycles [2, 11]: 5 freeze/thaw cycles
- intersubject variability in C max ([3]; FDC under fasting conditions): 34.0%
- C max geometric means ratio, test higher compared to reference ([3]; Group 2, FDC fed vs. fasted): 45% and 44.97%
- Geometric means ratio, AUC0–last ([3]; Group 2, FDC fed vs. fasted): 111.07%
- Geometric means ratio, AUC0–∞ ([3]; Group 2, FDC fed vs. fasted): 111.04%
- Geometric means ratio, C max ([3]; Group 2, FDC fed vs. fasted): 144.97%
- mean C max higher under fed (test) compared with fasted (reference) conditions [3]: approximately 42.5%
- t 1/2 [3, 12]: 23.4 (6.64) h
- CVw (intrasubject coefficient of variation), AUC0–last [3]: 9.9%
- CVw (intrasubject coefficient of variation), AUC0–∞ [3]: 9.9%
- CVw (intrasubject coefficient of variation), C max [3]: 17.7%
- Tmax ([3]; both, human, plasma, oral): 2.5 h
- half-life ([3]; both, human, plasma, oral): 24.5 h
- AUC(0-t) [3, 6]: 19700 ng·h/mL
- AUC(0-t) [3, 7]: 22300 ng·h/mL
- AUC(0-inf) [3, 6]: 19900 ng·h/mL
- AUC(0-inf) [3, 7]: 22500 ng·h/mL
- Cmax ([3]; both, human, plasma, oral, geometric mean of tadalafil C max under fed conditions, FDC formulation, fed): 666 ng/mL
- ratio of geometric mean tadalafil C max, FDC formulation vs. tadalafil ([3]; fed conditions, 666 ng/ml vs. 586 ng/ml (ref 21)): 1.14
- geometric mean of tadalafil C max under fed conditions ([5]; tadalafil alone, fed): 586 ng/mL
- C max ([5]; tadalafil in a fasted state, another study): 614 ng/mL
- Geometric means ratio, AUC0–last [4]: 98.87%
- Geometric means ratio, AUC0–∞ [4]: 98.82%
- Geometric means ratio, C max [4]: 88.30%
- t 1/2 [4, 8]: 22.8 (7.76) h
- CVw (intrasubject coefficient of variation), AUC0–last [4]: 11.3%
- CVw (intrasubject coefficient of variation), AUC0–∞ [4]: 11.3%
- CVw (intrasubject coefficient of variation), C max [4]: 16.1%
- t 1/2 [4, 13]: 22.7 (7.26) h
- Tmax ([4]; both, human, plasma, oral): 2.5 h
- AUC(0-t) [4, 9]: 20600 ng·h/mL
- AUC(0-t) [4, 10]: 20800 ng·h/mL
- AUC(0-inf) [4, 9]: 20700 ng·h/mL
- AUC(0-inf) [4, 10]: 20900 ng·h/mL

Compound: NS(=O)(=O)Nc1ncnc(OCCOc2ncc(Br)cn2)c1-c1ccc(Br)cc1 [Aprocitentan]
- stability in plasma samples at room temperature ([2]; in the presence of tadalafil): at least 26 h
- stability in plasma samples, freeze/thaw cycles ([2]; in the presence of tadalafil): 5 freeze/thaw cycles
- C max ([3]; Group 2, FDC 10/40 mg, fasted (Treatment D), mean (SD)): 165 (29.3) ng/ml
- 90% CI of GMRs for all 3 PK parameters versus equivalence limits ([3]; Group 2, FDC fed vs. fasted): within the equivalence limits
- Geometric means ratio, AUC0–last ([3]; Group 2, FDC fed vs. fasted): 104.50%
- Geometric means ratio, AUC0–∞ ([3]; Group 2, FDC fed vs. fasted): 103.98%
- Geometric means ratio, C max ([3]; Group 2, FDC fed vs. fasted): 107.25%
- t 1/2 [3, 12]: 49.7 (7.63) h
- t 1/2 ([3]; fed (Treatment C), mean (SD)): 49.4 (6.02) h
- CVw (intrasubject coefficient of variation), AUC0–last [3]: 7.2%
- CVw (intrasubject coefficient of variation), AUC0–∞ [3]: 7.0%
- CVw (intrasubject coefficient of variation), C max [3]: 7.4%
- AUC(0-t) [3, 7]: 18900 ng·h/mL
- AUC(0-inf) [3, 6]: 19500 ng·h/mL
- AUC(0-inf) [3, 7]: 20300 ng·h/mL
- t 1/2 [4, 8]: 50.7 (9.99) h
- t 1/2 [4, 13]: 49.4 (6.92) h
- AUC(0-t) [4, 9]: 20900 ng·h/mL
- AUC(0-t) [4, 10]: 20800 ng·h/mL
- AUC(0-inf) [4, 9]: 22600 ng·h/mL
- AUC(0-inf) [4, 10]: 22500 ng·h/mL
